The values that follow come from ChEMBL document CHEMBL1138767, “Macrocyclic inhibitors for peptide deformylase: a structure-activity relationship study of the ring size” (J Med Chem, 2004).

Converted amounts (≈) assume the structure as drawn. Bounds are passed on as bounds.

For the first experiment, the target named is T1, Peptide deformylase (Escherichia coli, UniProt Q9JN24).
T1 sequence (Q9JN24 whole entry): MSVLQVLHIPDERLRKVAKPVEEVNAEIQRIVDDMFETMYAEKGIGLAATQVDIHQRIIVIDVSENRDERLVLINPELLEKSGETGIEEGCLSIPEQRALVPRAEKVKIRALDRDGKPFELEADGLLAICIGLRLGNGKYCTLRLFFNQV
The experiment can be described thus: Inhibitory effect against Escherichia coli peptide deformylase (PDF) by DPPI assay.
Conditions: not given
An outline of the steps:
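E. coli PDF (Co(II) cofactor) assayed continuously at room temperature in 50 mM Hepes, 10 mM NaCl, 5 mM DTT, pH 7.0. Read at 360 nm, initial rates from <30 s, no-PDF background subtracted. K_I from Michaelis–Menten fit.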
`CC(C)(C)[C@@H]1NC(=O)[C@@H](CN(O)C=O)CCCCCCCCCCCNC1=O` displayed a Ki of 77 nM.

On to `CC(C)(C)[C@@H]1NC(=O)[C@@H](CN(O)C=O)CCCCCCCCCNC1=O`, for which the affinity corresponds to a Ki of 109 nM.

Take `CC(=O)NCCCC[C@@H]1NC(=O)[C@@H](CN(O)C=O)CCCCCCCCCNC1=O`: the affinity, expressed as Ki, was 710 nM.

A further experiment addresses T2, Peptide deformylase (Escherichia coli) (UniProt Q9JN24).
T2 sequence (whole entry): T1 sequence (Q9JN24 whole entry)
The experiment can be described thus: The inhibition constant was measured against Escherichia coli PDF (Peptide deformylase) by diluting a preformed EI* complex into a assay buffer containing f-Met-Lys-AMC and DPPI.
Conditions: not given
The method, boiled down: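 E. coli PDF (Co(II) form) at 40–160 nM and inhibitor at 80–200 nM, preincubated 2 h on ice in 50 mM Hepes pH 7.0, 10 mM NaCl, 5 mM DTT with 100 µM BSA. Then diluted 10-fold into the same buffer with 270 µM f-Met-Lys-AMC and 0.1 U DPPI. Recovery of activity followed continuously at 360 nm; k6 taken from progress curves.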
Consider `CC(C)(C)[C@@H]1NC(=O)[C@@H](CN(O)C=O)CCCCCCCCCCCNC1=O`, for which the K6 came to 0.0015 min⁻¹.

`CC(C)(C)[C@@H]1NC(=O)[C@@H](CN(O)C=O)CCCCCCCCCNC1=O` returned a K6 of 0.0038 min⁻¹.

As for `CC(=O)NCCCC[C@@H]1NC(=O)[C@@H](CN(O)C=O)CCCCCCCCCNC1=O`, the K6 was found to be 0.0048 min⁻¹.

The target in a further experiment is T2, Peptide deformylase (Escherichia coli). Nature of the experiment: Inhibition constant against Escherichia coli Peptide deformylase (PDF).
Conditions: not given
In turn, `CC(C)(C)[C@@H]1NC(=O)[C@@H](CN(O)C=O)CCCCCCCCCCCNC1=O` came in with a K5 of 0.5 min⁻¹.

Molecule `CC(C)(C)[C@@H]1NC(=O)[C@@H](CN(O)C=O)CCCCCCCCCNC1=O` registered a K5 of 1.2 min⁻¹.

Molecule `CC(=O)NCCCC[C@@H]1NC(=O)[C@@H](CN(O)C=O)CCCCCCCCCNC1=O` returned a K5 of 0.28 min⁻¹.

The next experiment deals with Enterococcus faecalis. Nature of the experiment: The compound was tested in vitro for antibacterial activity against Enterococcus faecalis(ATCC 29212).
Conditions: not given
In kind it is functional. The method, boiled down: (§1)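 Broth microdilution per NCCLS M7-A5 in cation-adjusted Mueller–Hinton broth; 5% lysed horse blood added for streptococci, Haemophilus Test Medium for Haemophilus. Inoculum ~5 × 10^5 CFU/mL from 16–20 h plate cultures. Twofold dilutions, final 0.03–32 µg/mL. Incubated 16–20 h at 35–37 °C (Haemophilus and Streptococcus: 24 h, 5% CO2). MIC is the lowest concentration with no visible growth, read visually.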
`CC(C)(C)[C@@H]1NC(=O)[C@@H](CN(O)C=O)CCCCCCCCCNC1=O` displayed an MIC90 of more than 32 µg/mL.

A further experiment concerns the target T3, Interstitial collagenase (Homo sapiens) (UniProt P03956).
T3 sequence (whole entry): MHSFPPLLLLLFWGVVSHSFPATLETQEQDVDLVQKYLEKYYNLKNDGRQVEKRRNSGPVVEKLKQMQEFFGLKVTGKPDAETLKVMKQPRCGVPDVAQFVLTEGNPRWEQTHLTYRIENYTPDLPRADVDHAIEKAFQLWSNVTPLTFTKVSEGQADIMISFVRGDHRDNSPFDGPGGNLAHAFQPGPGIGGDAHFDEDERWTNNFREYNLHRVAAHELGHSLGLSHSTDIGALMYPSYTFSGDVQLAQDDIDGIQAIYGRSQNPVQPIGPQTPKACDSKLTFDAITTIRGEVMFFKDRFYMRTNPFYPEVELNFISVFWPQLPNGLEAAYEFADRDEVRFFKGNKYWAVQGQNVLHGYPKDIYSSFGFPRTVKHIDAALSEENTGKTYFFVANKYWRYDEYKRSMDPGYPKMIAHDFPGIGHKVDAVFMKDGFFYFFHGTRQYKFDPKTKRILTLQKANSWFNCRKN
The experiment can be described thus: Inhibition of MMP-1 (matrix metalloprotease) at 10 uM.
Conditions: not given
An outline of the steps: (§2)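 Human MMP-1, -2, -3 or -9 (0.10 µg, added last to start the reaction) in 100 mM Tris, 100 mM NaCl, 10 mM CaCl2, 0.04% Brij-35. Contained 15 µM fluorogenic peptide substrate (Mca-P-K-G-Dpa-A-R-NH2 for MMP-1/-2) and inhibitor at 0, 1 or 10 µM. Remaining activity monitored continuously by fluorescence, excitation 320 nm, emission 405 nm.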
With `CC(C)(C)[C@@H]1NC(=O)[C@@H](CN(O)C=O)CCCCCCCCCNC1=O`, the inhibition was found to be 14%.

`CC(=O)NCCCC[C@@H]1NC(=O)[C@@H](CN(O)C=O)CCCCCCCCCNC1=O` displayed an inhibition of 13%.

Another experiment deals with Matrix metalloproteinase-9 (Homo sapiens) (UniProt P14780). Nature of the experiment: Inhibition of MMP-9 (matrix metalloprotease) at 10 uM.
Matrix metalloproteinase-9 (Homo sapiens), sequence (P14780 whole entry): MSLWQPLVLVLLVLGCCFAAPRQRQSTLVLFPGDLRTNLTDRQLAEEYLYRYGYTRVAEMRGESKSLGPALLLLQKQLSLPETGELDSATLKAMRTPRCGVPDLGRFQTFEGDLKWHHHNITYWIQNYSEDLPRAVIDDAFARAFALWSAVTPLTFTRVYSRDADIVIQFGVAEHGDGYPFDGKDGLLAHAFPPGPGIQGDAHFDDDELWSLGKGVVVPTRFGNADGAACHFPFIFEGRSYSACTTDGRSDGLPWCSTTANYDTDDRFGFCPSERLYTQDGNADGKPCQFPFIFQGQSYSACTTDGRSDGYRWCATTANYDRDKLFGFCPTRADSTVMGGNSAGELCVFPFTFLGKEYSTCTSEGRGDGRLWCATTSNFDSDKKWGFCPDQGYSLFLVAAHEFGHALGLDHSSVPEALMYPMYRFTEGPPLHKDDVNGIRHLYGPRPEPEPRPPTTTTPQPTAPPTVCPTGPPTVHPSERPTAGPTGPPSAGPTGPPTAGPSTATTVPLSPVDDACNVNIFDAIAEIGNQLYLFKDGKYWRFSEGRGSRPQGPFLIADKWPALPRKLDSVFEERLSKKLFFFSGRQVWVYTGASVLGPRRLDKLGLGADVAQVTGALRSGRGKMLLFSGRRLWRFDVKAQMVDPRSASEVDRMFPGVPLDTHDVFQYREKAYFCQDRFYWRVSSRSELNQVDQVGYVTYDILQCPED
Conditions: not given
The method, boiled down:
as §2
Molecule `CC(C)(C)[C@@H]1NC(=O)[C@@H](CN(O)C=O)CCCCCCCCCNC1=O` had an inhibition of 9%.

On to `CC(=O)NCCCC[C@@H]1NC(=O)[C@@H](CN(O)C=O)CCCCCCCCCNC1=O`, for which the inhibition worked out at 8%.

In the next experiment the test system is Escherichia coli. Nature of the experiment: The compound was tested in vitro for antibacterial activity against Escherichia coli. In kind it is functional.
Conditions: not given
An outline of the steps: as §1
`CC(C)(C)[C@@H]1NC(=O)[C@@H](CN(O)C=O)CCCCCCCCCCCNC1=O` had an MIC90 of more than 24 µg/mL.

A further experiment concerns Haemophilus influenzae. Nature of the experiment: The compound was tested in vitro for antibacterial activity against Haemophilus influenzae (ATCC 31517). In kind it is functional.
Conditions: not given
The method, boiled down: as §1
For the molecule `CC(C)(C)[C@@H]1NC(=O)[C@@H](CN(O)C=O)CCCCCCCCCNC1=O`, the MIC90 turned out to be 0.5 µg/mL (≈ 1.35 µM).

In a further experiment the target is T1, Peptide deformylase. Nature of the experiment: Inhibitory effect against Escherichia coli peptide deformylase (PDF) by AAP assay. The conditions noted are these: read-out: Ki. The method, boiled down:
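E. coli PDF (Co(II) cofactor) 8 nM preincubated with 0–300 nM inhibitor 2 h on ice in 50 mM Hepes pH 7.0, 150 mM NaCl, 100 μM BSA. Reaction started at room temperature with 80 μM f-ML-pNA for 10 min, heat-quenched at 95 °C, then coupled with AAP. A405 measured, no-PDF background subtracted, conversion <20%. K_I* from Michaelis–Menten fit.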
`CC(C)(C)[C@@H]1NC(=O)[C@@H](CN(O)C=O)CCCCCCCCCCCNC1=O`: the Ki came out at 0.22 nM.

`CC(C)(C)[C@@H]1NC(=O)[C@@H](CN(O)C=O)CCCCCCCCCNC1=O`: the Ki was 0.33 nM.

Take `CC(=O)NCCCC[C@@H]1NC(=O)[C@@H](CN(O)C=O)CCCCCCCCCNC1=O`: the Ki stood at 12 nM.

The test system of a further experiment is Bacillus subtilis. Nature of the experiment: The compound was tested in vitro for antibacterial activity against Bacillus subtilis.
Conditions: not given
With `CC(C)(C)[C@@H]1NC(=O)[C@@H](CN(O)C=O)CCCCCCCCCCCNC1=O`, the MIC90 came to 0.08 µg/mL (≈ 0.201 µM).

Regarding `CC(C)(C)[C@@H]1NC(=O)[C@@H](CN(O)C=O)CCCCCCCCCNC1=O`, the MIC90 was 0.7 µg/mL (≈ 1.89 µM).

The subject of another experiment is Streptococcus pneumoniae. Nature of the experiment: The compound was tested in vitro for antibacterial activity against Streptococcus pneumoniae (ATCC 6303). Format: functional.
Conditions: not given
The method, boiled down: as §1
`CC(C)(C)[C@@H]1NC(=O)[C@@H](CN(O)C=O)CCCCCCCCCNC1=O`: the MIC90 stood at 2 µg/mL (≈ 5.41 µM).

A further experiment concerns the target Matrix metalloproteinase-9 (Homo sapiens) (UniProt P14780). The experiment can be described thus: Inhibition of MMP-9 (matrix metalloprotease) at 1 uM.
Conditions: not given
The method, boiled down:
as §2
Molecule `CC(C)(C)[C@@H]1NC(=O)[C@@H](CN(O)C=O)CCCCCCCCCNC1=O` gave an inhibition of 5%.

`CC(=O)NCCCC[C@@H]1NC(=O)[C@@H](CN(O)C=O)CCCCCCCCCNC1=O`: the inhibition came out at 8%.

For another experiment, the target named is Stromelysin-1 (Homo sapiens) (UniProt P08254). Nature of the experiment: Inhibition of MMP-3 (matrix metalloprotease) at 1 uM.
Stromelysin-1 (Homo sapiens), sequence (P08254 100-477 limits assumed): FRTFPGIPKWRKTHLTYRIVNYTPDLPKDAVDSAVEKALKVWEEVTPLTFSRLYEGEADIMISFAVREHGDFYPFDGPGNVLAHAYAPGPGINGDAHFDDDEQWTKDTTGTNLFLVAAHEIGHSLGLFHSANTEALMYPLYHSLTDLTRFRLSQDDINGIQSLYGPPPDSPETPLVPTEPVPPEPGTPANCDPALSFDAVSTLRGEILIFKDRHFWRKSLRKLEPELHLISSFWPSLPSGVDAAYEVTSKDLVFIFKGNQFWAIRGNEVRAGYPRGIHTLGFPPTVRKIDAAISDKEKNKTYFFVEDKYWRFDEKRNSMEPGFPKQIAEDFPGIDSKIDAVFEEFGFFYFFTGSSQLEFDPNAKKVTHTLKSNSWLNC
Conditions: not given
The method, boiled down: as §2
On to `CC(C)(C)[C@@H]1NC(=O)[C@@H](CN(O)C=O)CCCCCCCCCNC1=O`, for which the inhibition came out at 3%.

Turning to `CC(=O)NCCCC[C@@H]1NC(=O)[C@@H](CN(O)C=O)CCCCCCCCCNC1=O`, the inhibition stood at 0%.

Another experiment has as its target 72 kDa type IV collagenase (Homo sapiens) (UniProt P08253). Nature of the experiment: Inhibition of MMP-2 (matrix metalloprotease) at 1 uM.
Conditions: not given
An outline of the steps: as §2
Consider `CC(C)(C)[C@@H]1NC(=O)[C@@H](CN(O)C=O)CCCCCCCCCNC1=O`, for which the inhibition was 4%.

`CC(=O)NCCCC[C@@H]1NC(=O)[C@@H](CN(O)C=O)CCCCCCCCCNC1=O` yielded an inhibition of 17%.

The target of another experiment is T3, Interstitial collagenase (Homo sapiens). Nature of the experiment: Inhibition of MMP-1 (matrix metalloprotease) at 1 uM.
Conditions: not given
The method, boiled down:
as §2
`CC(C)(C)[C@@H]1NC(=O)[C@@H](CN(O)C=O)CCCCCCCCCNC1=O` displayed an inhibition of 7%.

Take `CC(=O)NCCCC[C@@H]1NC(=O)[C@@H](CN(O)C=O)CCCCCCCCCNC1=O`: the inhibition was found to be 3%.

A further experiment concerns the target Stromelysin-1 (Homo sapiens) (UniProt P08254). The experiment can be described thus: Inhibition of MMP-3 (matrix metalloprotease) at 10 uM.
Conditions: not given
The method, boiled down: as §2
`CC(C)(C)[C@@H]1NC(=O)[C@@H](CN(O)C=O)CCCCCCCCCNC1=O` showed an inhibition of 9%.

`CC(=O)NCCCC[C@@H]1NC(=O)[C@@H](CN(O)C=O)CCCCCCCCCNC1=O` registered an inhibition of 8%.

The target of the next experiment is 72 kDa type IV collagenase (Homo sapiens) (UniProt P08253). Nature of the experiment: Inhibition of MMP-2 (matrix metalloprotease) at 10 uM.
72 kDa type IV collagenase (Homo sapiens), sequence (P08253 110-660 limits assumed): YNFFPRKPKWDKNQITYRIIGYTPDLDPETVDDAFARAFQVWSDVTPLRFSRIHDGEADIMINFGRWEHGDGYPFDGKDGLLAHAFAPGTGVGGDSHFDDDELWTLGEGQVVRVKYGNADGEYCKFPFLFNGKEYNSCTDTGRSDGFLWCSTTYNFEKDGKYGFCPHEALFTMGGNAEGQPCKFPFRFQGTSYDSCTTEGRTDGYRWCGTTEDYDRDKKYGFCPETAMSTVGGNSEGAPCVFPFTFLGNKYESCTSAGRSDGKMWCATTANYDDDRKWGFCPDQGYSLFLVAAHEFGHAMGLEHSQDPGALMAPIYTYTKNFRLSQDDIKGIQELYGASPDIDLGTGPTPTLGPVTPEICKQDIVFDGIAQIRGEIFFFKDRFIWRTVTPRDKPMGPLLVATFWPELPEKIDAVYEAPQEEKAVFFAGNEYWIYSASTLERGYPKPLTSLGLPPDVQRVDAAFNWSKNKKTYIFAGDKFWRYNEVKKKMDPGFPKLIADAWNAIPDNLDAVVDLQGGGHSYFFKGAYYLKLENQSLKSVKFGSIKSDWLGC
Conditions: not given
An outline of the steps: as §2
As for `CC(C)(C)[C@@H]1NC(=O)[C@@H](CN(O)C=O)CCCCCCCCCNC1=O`, the inhibition came out at 8%.

As to `CC(=O)NCCCC[C@@H]1NC(=O)[C@@H](CN(O)C=O)CCCCCCCCCNC1=O`, the inhibition came out at 20%.

The next experiment deals with Moraxella catarrhalis. The experiment can be described thus: The compound was tested in vitro for antibacterial activity against Moraxella catarrhalis (ATCC 37054). Format: functional.
Conditions: not given
The method, boiled down: as §1
For the molecule `CC(C)(C)[C@@H]1NC(=O)[C@@H](CN(O)C=O)CCCCCCCCCNC1=O`, the MIC90 came to 0.62 µg/mL (≈ 1.68 µM).

The next experiment has as its system Streptococcus pneumoniae. Nature of the experiment: The compound was tested in vitro for antibacterial activity against Streptococcus pneumoniae (ATCC 49619). Format: functional.
Conditions: not given
The method, boiled down:
as §1
On to `CC(C)(C)[C@@H]1NC(=O)[C@@H](CN(O)C=O)CCCCCCCCCNC1=O`, for which the MIC90 came out at 4 µg/mL (≈ 10.8 µM).

The test system of a further experiment is Staphylococcus aureus. Nature of the experiment: The compound was tested in vitro for antibacterial activity against Staphylococcus aureus (ATCC 29213). In kind it is functional.
Conditions: not given
An outline of the steps:
as §1
Turning to `CC(C)(C)[C@@H]1NC(=O)[C@@H](CN(O)C=O)CCCCCCCCCNC1=O`, the MIC90 was determined as 16 µg/mL (≈ 43.3 µM).

Another experiment concerns Streptococcus pneumoniae. Nature of the experiment: The compound was tested in vitro for antibacterial activity against Streptococcus pneumoniae (ATCC 6301). In kind it is functional.
Conditions: not given
The method, boiled down: as §1
`CC(C)(C)[C@@H]1NC(=O)[C@@H](CN(O)C=O)CCCCCCCCCNC1=O` displayed an MIC90 of 4 µg/mL (≈ 10.8 µM).
